High-throughput results: PubChem BioAssay, several laboratories
ASAP1 GAP inh: inhibitors of human ASAP1 ArfGAP activity, primary screen, biochemical, fluorescence polarization; Arf-GAP with SH3 domain, ANK repeat and PH domain-containing protein 1 (Homo sapiens), …; ASAP1-stimulated ARF1 GTP hydrolysis, GDP FP detection; inhibition, % at 16.5 µM; hit rate 0.19% among 360,000; in the data active = inhibition above about 25%;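 note: 0% = vehicle with enzyme and substrate and 100% = no enzyme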
Target sequence (Q9ULH1 325-724 limits assumed): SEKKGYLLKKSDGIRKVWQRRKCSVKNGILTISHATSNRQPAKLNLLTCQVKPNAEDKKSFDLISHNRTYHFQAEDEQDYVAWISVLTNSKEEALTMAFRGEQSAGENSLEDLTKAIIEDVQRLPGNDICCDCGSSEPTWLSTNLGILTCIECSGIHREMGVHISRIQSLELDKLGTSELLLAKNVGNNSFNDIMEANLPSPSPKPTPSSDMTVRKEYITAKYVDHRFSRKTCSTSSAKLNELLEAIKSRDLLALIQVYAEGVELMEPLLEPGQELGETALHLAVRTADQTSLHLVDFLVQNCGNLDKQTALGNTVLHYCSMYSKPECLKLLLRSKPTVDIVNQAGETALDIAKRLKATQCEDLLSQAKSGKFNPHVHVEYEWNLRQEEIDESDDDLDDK
rCAG binder: binders of r(CAG) RNA repeats, primary screen, biochemical, fluorescence. r(CAG) RNA repeat, TO-PRO-1 dye displacement fluorescence. inhibition, % at 3 µM. hit rate 1.3% among 370,000;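 active = inhibition above the plate cutoff, the mean of all test compounds on that plate plus 3 SD, cut at about 35% in these data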;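 note: 0% = DMSO alone and 100% = 100 µM mitoxantrone as full dye displacement; higher means more dye released from RNA so lower well fluorescence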
NadD block: inhibitors of S. aureus NadD, primary screen, biochemical, colorimetric, uHTS; Nicotinate-nucleotide adenylyltransferase NadD (Staphylococcus aureus N315); purified NadD enzyme, colorimetric absorbance read-out; inhibition, % at 20 µM; hit rate 0.78% among 360,000; AID 602399, 2012; in the data active = inhibition above about 26%
ARFGAP1 inhibitor: inhibitors of rat ARFGAP1 GAP activity, primary screen, biochemical, fluorescence polarization, GDP tracer | ADP-ribosylation factor GTPase-activating protein 1 (Rattus norvegicus), Q62848 | Arfgap1-stimulated ARF1 GTP hydrolysis, GDP FP detection | inhibition, % at 16.5 µM | hit rate 0.26% among 360,000;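 active = inhibition above a per-plate limit, mean inhibition of low control wells plus 3 SD, cut at about 25% in these data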;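 note: 0% = DMSO wells with enzyme and 100% = wells lacking Arfgap1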
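system = rat Arfgap1 catalytic domain, aa 1-136 | technique = FP, GDP Alexa 633 tracer displaced from anti-GDP antibody, 620/688 nm | compound = one concentration, 16.5 µM, DMSO 1.26% | medium = HEPES-based buffer, pH 7.5 | timing = compound-enzyme preincubation 20 min, reaction 120 min, detection 60 min, 25 °C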
ASAP1 inh confirm: ASAP1 GAP activity inhibitors, confirmation, biochemical, fluorescence polarization, human, triplicate; hit rate 37% among 620; shares compounds with ASAP1 GAP inh; AID 624431, 2012; ASAP1-stimulated Arf1 GTPase, GDP fluorescence polarization; inhibition, % at 16.5 µM;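 active = mean inhibition over triplicates exceeds the hit threshold derived for the earlier primary screening run, cut at about 25% in these data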
Starred values were filed as active, the others as inactive; · = no result given. Compounds with a hit are over-represented: about 2.2% of the library has one in this group of screens.

SMILES	ASAP1 GAP inh	rCAG binder	NadD block	ARFGAP1 inhibitor	ASAP1 inh confirm
O=C(NNC(=O)c1ccccc1-c1ccccc1C(=O)O)c1ccccc1	-10	0	0	-6	·
CCOc1ccc(CCNC(=O)CN2C(=O)NC(CCSC)C2=O)cc1OCC (centres undefined)	28*	-2	3	11	5
O=C(N/N=C/c1c(O)ccc2ccccc12)c1cccc(C(F)(F)F)c1	27*	12	16	8	24
Cc1ccsc1C(=O)OCC(=O)NC1CCCCC1	29*	-1	2	-1	6
Cc1cc(C)cc(NC(=O)CSc2nc(CSc3ccc(Cl)cc3)cc(=O)[nH]2)c1	26*	10	2	11	-4
CC(=O)c1cc(-c2cc(C(F)(F)F)cc(C(F)(F)F)c2)c(=O)n2c1CCC2	·	-2	·	·	·
O=C(Nc1ccc(S(=O)(=O)Nc2nccs2)cc1)c1ccc(F)cc1	4	8	1	11	·
O=C(NCc1ccc(C(=O)NC2CCCC2)cc1)c1cccc(Br)c1	·	2	·	·	·
COc1ccc(CN2C/C(=C/c3ccc(C)cc3)N3C(=O)C[C@@H](c4ccccc4)N=C23)c(OC)c1	·	8	·	·	·
CN(C(=O)COc1ccc2ccc(=O)oc2c1)C1CCS(=O)(=O)C1 (centres undefined)	28*	1	1	5	6
Cc1cc(C)c2c(c1)NC(C(=O)O)C1CC=CC21 (centres undefined)	38*	58*	15	30*	35*
COC(=O)[C@]12CCCCC=C1N(Cc1ccc(OC)cc1)C(=O)[C@@H]2CC(=O)NCCc1ccccc1OC	·	0	·	·	·
O=S(=O)(Nc1ccc(-c2csc(-c3ccccc3)n2)cc1)c1ccccc1	6	22	1	6	·
O=C(c1ccc(Cl)c(Cl)c1)N1CCC(=O)N([C@H](COCc2cccc(C(F)(F)F)c2)Cc2ccccc2)CC1	7	7	6	7	·
CCOc1ccc(N2C(=O)C3ON(c4ccccc4)C(c4ccco4)C3C2=O)cc1 (centres undefined)	-5	2	-1	2	·
O=C(Nc1ccc([N+](=O)[O-])cc1)Nc1ccc(OC(F)F)c(Cl)c1	27*	22	-7	14	23
CC(C)c1ccc(NC(=S)N2CCN(S(=O)(=O)c3ccccc3)CC2)cc1	17	1	0	9	·
O=C(NC(CC1=CCCCC1)c1ccccc1)C(F)(F)F (centres undefined)	-13	2	·	3	·
COc1ccc(C2CC(c3ccccc3)=NN2C(=O)COC(=O)CNC(=O)c2ccccc2)cc1 (centres undefined)	-13	-1	-13	7	·
COc1ccc2nc(NC(=O)c3cccc(N4C(=O)CCC4=O)c3)sc2c1	26*	11	1	-2	9
COc1ccc(CN2C(=O)CCC2(C)c2nnnn2-c2ccc3c(c2)OCCO3)cc1 (centres undefined)	10	0	-1	6	·
COc1cc(-c2c(C(=O)c3ccccc3)[nH]c(N)c2C(=O)NCCc2c[nH]c3ccccc23)ccc1F	10	11	·	12	·
Cc1cc(N2CCN(C)CC2)nc2ccc(NC(=O)CCC3CCCC3)cc12	28*	-6	-4	24	39*
COC(=O)c1ccccc1NC1=C/C(=N\S(=O)(=O)c2cccs2)c2ccccc2C1=O	35*	7	6	11	6
C/C(=N/NS(=O)(=O)c1ccc(C)cc1)c1ccc(NC(=O)C(F)(F)F)cc1	25*	4	-6	2	8
COC(=O)[C@]1(C#N)CC(=O)N(CC(C)C)[C@@H]1c1ccccc1	·	-1	·	·	·
O=C(NC1CCCCN(Cc2cccc(F)c2)C1=O)c1ccc(-c2ccccc2)cc1 (centres undefined)	·	6	·	·	·
Nn1c(SCC(=O)Nc2nccs2)nnc1-c1cc(-c2ccc(Cl)cc2)n[nH]1	·	7	·	·	·
Cc1cc(C)c(C#N)c(SCc2cn3c(C)cccc3n2)n1	25*	0	-3	18	19
O=c1[nH]c(Nc2ccc(F)cc2)cc2ccccc12	37*	1	-1	43*	32*
